ChEMBL document CHEMBL1153607, “Synthesis and anti-tumor activities of some new pyridines and pyrazolo[1,5-a]pyrimidines” (Eur J Med Chem, 2009)
Converted amounts (≈) assume the structure as drawn. The source made the active and inactive calls. The calls are words filed in the database; no cut-off is given here.

What was measured:
Type in all cases: functional, cell-based
MCF7 [1] = test: Antitumor activity against human MCF7 cells after 48 hrs by SRB assay; conditions: MCF7, 48 h
How it was run: (§1)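 Cells seeded at 10⁴/well and left overnight to attach, then exposed to compound for 48 h at 37 °C, 5% CO₂, in triplicate wells per dose. Cells were fixed and stained with sulforhodamine B in acetic acid, washed four times with 1% acetic acid, and bound dye was extracted with tris–EDTA. Absorbance was read on an ELISA reader. IC50 (50% growth inhibition) was taken from the survival curve.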

MCF7 [2] = test: Antitumor activity against human MCF7 cells assessed as decrease in survival fraction at > 1 ug/ml by SRB assay
How it was run: (§2)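 Monolayers seeded at 10⁴ cells/well were allowed to attach overnight, then treated with compound for 48 h at 37 °C, 5% CO₂, with triplicate wells per dose. Cells were fixed and stained with sulforhodamine B, washed with 1% acetic acid, and dye was solubilised in tris–EDTA before absorbance reading. Surviving fraction was plotted against compound concentration for each cell line.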

HCT-116 [3] = test: Antitumor activity against human HCT116 cells after 48 hrs by SRB assay; conditions: HCT-116, 48 h; how it was run: as §1
HepG2 = test: Antitumor activity against human HepG2 cells after 48 hrs by SRB assay; conditions: HepG2, 48 h; how it was run: as §1
MCF7 [4] = test: Antitumor activity against human MCF7 cells assessed as decrease in survival fraction at 1 ug/ml by SRB assay; how it was run: as §2
HeLa [5] = test: Antitumor activity against human HeLa cells after 48 hrs by SRB assay; how it was run: as §1
MCF7 [6] = test: Antitumor activity against human MCF7 cells assessed as decrease in survival fraction at > 2.5 ug/ml by SRB assay; how it was run: as §2
HeLa [7] = test: Antitumor activity against human HeLa cells assessed as decrease in survival fraction at 1 ug/ml by SRB assay; how it was run: as §2
HCT-116 [8] = test: Antitumor activity against human HCT116 cells assessed as decrease in survival fraction at 1 ug/ml by SRB assay; how it was run: as §2

IC50 (MCF7 [1]) | IC50 (HCT-116 [3]) | IC50 (HepG2) | IC50 (HeLa [5]) | SMILES | Activity (MCF7 [2]) | Activity (MCF7 [4]) | Activity (MCF7 [6]) | Activity (HeLa [7]) | Activity (HCT-116 [8])
0.34 µg/mL (≈ 1.3 µM) | 0.49 µg/mL (≈ 1.87 µM) | 1.01 µg/mL (≈ 3.85 µM) | 0.6 µg/mL (≈ 2.29 µM) | N#Cc1ccc(-c2ccc3ccccc3c2)[nH]c1=S | Active | Active | Active |  | 
0.74 µg/mL (≈ 1.51 µM) | 0.54 µg/mL (≈ 1.1 µM) | 1.88 µg/mL (≈ 3.84 µM) | 0.4 µg/mL (≈ 0.816 µM) | O=C(Nc1ccc(Cl)cc1)c1c(Nc2ccccc2)nn2ccc(-c3ccc4ccccc4c3)nc12 | Active | Active | Active | Active | Active
